Values after ≈ are worked out from the molar mass of the structure shown. Active and inactive are the calls of the source. No cut-off for these calls is given here. Bridge positions count the residues as written; N and C are the ends. Square brackets hold non-standard residues; d marks the D form. Peptide text beside a SMILES is read from it. * marks the point of attachment. NMeF = CN[C@@H](Cc1ccccc1)C(=O)O; NMeL = CN[C@@H](CC(C)C)C(=O)O; NHPhenethyl = c1ccc(CCN*)cc1; PhAc = O=C(Cc1ccccc1)*; βAla = NCCC(=O)O
Key:
[1] = system: Artemia salina; assay: Toxicity against Artemia salina assessed as number of immotile nauplii per well after 24 hrs; assay type: organism-based
Outline: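 Compounds were serially diluted 2-fold over 50 to 0.781 µg/well in microplate wells, and the wells were dried before the brine shrimp nauplii were exposed.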

[2] = system: Mammaliicoccus lentus; assay: Antibacterial activity against Staphylococcus lentus DSM 6672; assay type: functional
[3] = system: Xanthomonas campestris; assay: Antibacterial activity against Xanthomonas campestris DSM 2405; assay type: functional
[4] = system: Pseudomonas syringae; assay: Antibacterial activity against Pseudomonas syringae var.aptata DSM 50252; assay type: functional
[5] = system: Bacillus subtilis; assay: Antibacterial activity against Bacillus subtilis DSM 347; assay type: functional
[6] = system: Nakaseomyces glabratus; assay: Antifungal activity against Candida glabrata DSM 6425 at 40 ug/mL; assay type: functional, organism-based
[7] = system: Pseudomonas syringae; assay: Antibacterial activity against Pseudomonas syringae var.aptata DSM 50252 at 40 ug/mL; assay type: functional, organism-based
[8] = system: Xanthomonas campestris; assay: Antibacterial activity against Xanthomonas campestris DSM 2405 at 40 ug/mL; assay type: functional, organism-based
[9] = system: Ralstonia solanacearum; assay: Antibacterial activity against Ralstonia solanacearum DSM 9544 at 40 ug/mL; assay type: functional, organism-based
[10] = system: Bacillus subtilis; assay: Antibacterial activity against Bacillus subtilis DSM 347 at 40 ug/mL; assay type: functional, organism-based
[11] = system: Escherichia coli; assay: Antibacterial activity against Escherichia coli K12 DSM 489 at 40 ug/mL; assay type: functional, organism-based
[12] = system: Pseudomonas fluorescens; assay: Antibacterial activity against Pseudomonas fluorescens NCIMB 10586 at 40 ug/mL; assay type: functional, organism-based
[13] = system: Mammaliicoccus lentus; assay: Antibacterial activity against Staphylococcus lentus DSM 6672 at 40 ug/mL; assay type: functional, organism-based
[14] = system: Erwinia amylovora; assay: Antibacterial activity against Erwinia amylovora at 40 ug/mL; assay type: functional, organism-based
[15] = system: Ralstonia solanacearum; assay: Antibacterial activity against Ralstonia solanacearum DSM 9544; assay type: functional
[16] = system: Erwinia amylovora; assay: Antibacterial activity against Erwinia amylovora; assay type: functional
[17] = system: Pseudomonas fluorescens; assay: Antibacterial activity against Pseudomonas fluorescens NCIMB 10586; assay type: functional
[18] = system: Galleria mellonella; assay: Insecticidal activity against Galleria mellonella after 6 days; assay type: functional, organism-based
Outline: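 Oral toxicity test on greater wax moth larvae. Compounds were dissolved at 1 mg/mL in 50% aqueous EtOH. Larvae were held at 35 °C for 6 days, then mortality and ability to spin silk were recorded. Four replicates were run, with two for one compound.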

SMILES | IC50 [1] | Activity [2] | MIC [3] | MIC [4] | MIC [5] | Activity [6] | Activity [7] | Activity [8] | Activity [9] | Activity [10] | Activity [11] | Activity [12] | Activity [13] | Activity [14] | MIC [15] | MIC [16] | MIC [17] | Activity [18]
CC(C)CC(NC(=O)[C@@H](O)[C@@H](O)C1CCCN1)C1Cc2cccc(O)c2C(=O)O1 (stereo partly specified) | 9 mg/L (≈ 22.1 µM) | 70% | 40 mg/L (≈ 98.4 µM) | 40 mg/L (≈ 98.4 µM) | 20 mg/L (≈ 49.2 µM) | – | – | – | – | – | – | – | – | – | – | – | – | –
CC[C@H](C)C(=O)C(=O)NCCc1c[nH]c2ccccc12 [NEMATOPHIN] | 50 mg/L (≈ 184 µM) | – | – | – | – | inactive | inactive | inactive | inactive | inactive | inactive | inactive | inactive | inactive | – | – | – | –
C[C@H]1OC(=O)CCNC(=O)[C@H](Cc2c[nH]c3ccccc23)NC(=O)[C@H](Cc2c[nH]c3ccccc23)NC(=O)[C@H]1NC(=O)Cc1ccccc1 [XENEAMATIDE] (PhAc-TWW[βAla]; ester 1-C) | – | – | – | 10 mg/L (≈ 15.1 µM) | 10 mg/L (≈ 15.1 µM) | – | – | – | – | – | – | – | – | – | 10 mg/L (≈ 15.1 µM) | 10 mg/L (≈ 15.1 µM) | 10 mg/L (≈ 15.1 µM) | Active
CN[C@@H](CC(C)C)C(=O)N(C)[C@@H](Cc1ccccc1)C(=O)NCCc1ccccc1 [XENORTIDE A] (H-[NMeL]-[NMeF]-NHPhenethyl) | 200 mg/L (≈ 488 µM) | – | – | – | – | inactive | inactive | inactive | inactive | inactive | inactive | inactive | inactive | inactive | – | – | – | –
CN[C@@H](CC(C)C)C(=O)N(C)[C@@H](Cc1ccccc1)C(=O)NCCc1c[nH]c2ccccc12 [XENORTIDE B] | 200 mg/L (≈ 446 µM) | – | – | – | – | inactive | inactive | inactive | inactive | inactive | inactive | inactive | inactive | inactive | – | – | – | –

From ChEMBL document CHEMBL1157404, “Linear and cyclic peptides from the entomopathogenic bacterium Xenorhabdus nematophilus” (J Nat Prod, 2008)
